Active and inactive are the calls of the source. The calls are words filed in the database; no cut-off is given here.
Assays:
[1] = molecular target: Vascular endothelial growth factor receptor 2 (Homo sapiens, UniProt P35968); assay: Inhibition of VEGFR2 in HUVEC cells assessed as reduction in Akt phosphorylation at 20 to 40 nM incubated for 48 hrs by Western blot analysis; type: cell-based
Procedure, shortened: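 HUVECs were maintained in 1640 medium with 10% FBS. They were treated with graded concentrations for 48 h, PBS-washed and lysed in RIPA buffer. Immunoblots were probed for total and phospho VEGFR2, STAT3, Akt, Erk1 and Src, each at 1:1000. β-actin served as loading control.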

[2] = test system: SiHa; assay: Induction of apoptosis in human SiHa cells assessed as decrease in Ki67 expression at 40 to 80 nM incubated for 48 hrs by Western blot analysis; type: functional, cell-based
Procedure, shortened: (§1)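 Cancer cells were exposed to graded concentrations for 48 h, washed three times in PBS and lysed in RIPA buffer. Immunoblots were probed with anti-Rb, anti-phospho-Rb, anti-Ki67 and anti-Bcl-2, each at 1:1000. β-actin served as loading control.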

[3] = VRT (0 to t) in Sprague-Dawley rat at 10 mg/kg, po by HPLC-MS analysis; type: ADME, organism-based; settings: in vivo
[4] = molecular target: Activin receptor type-1B (Homo sapiens) (UniProt P36896); assay: Inhibition of recombinant human ALK4 (150 to end residues) at 1 uM using as casein substrate incubated for 40 mins in presence of [gamma-33P]-ATP by scintillation counting method relative to control
Procedure, shortened: (§2)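 Kinase panel profiling at 1 μM performed by Eurofins KinaseProfiler; percent inhibition reported as mean of two independent experiments.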

[5] = molecular target: Aurora kinase B (Homo sapiens) (UniProt Q96GD4); assay: Inhibition of recombinant full length human Aurora-B at 1 uM using AKRRRLSSLRA as substrate incubated for 40 mins in presence of [gamma-33P]-ATP by scintillation counting method relative to control; procedure, shortened: as §2
Sequence of Aurora kinase B (Homo sapiens) (Q96GD4 whole entry): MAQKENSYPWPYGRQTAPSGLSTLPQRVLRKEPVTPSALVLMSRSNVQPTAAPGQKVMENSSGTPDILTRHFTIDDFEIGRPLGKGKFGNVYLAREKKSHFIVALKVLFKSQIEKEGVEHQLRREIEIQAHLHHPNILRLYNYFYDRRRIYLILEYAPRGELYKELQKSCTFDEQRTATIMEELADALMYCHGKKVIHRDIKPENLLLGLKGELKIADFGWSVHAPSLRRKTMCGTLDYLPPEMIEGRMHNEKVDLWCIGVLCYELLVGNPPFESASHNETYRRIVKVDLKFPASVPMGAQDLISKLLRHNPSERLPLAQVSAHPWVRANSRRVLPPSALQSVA

[6] = molecular target: Calcium/calmodulin-dependent protein kinase type 1 (Homo sapiens) (UniProt Q14012); assay: Inhibition of recombinant human CAMKIalpha (2 to end residues) at 1 uM using […] as substrate incubated for 40 mins in presence of [gamma-33P]-ATP by scintillation counting method relative to control
Procedure, shortened: (§3)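 Tested at a single 1 uM in an outsourced commercial kinase-profiling panel, read as percent inhibition. Each value is the mean of two independent experiments.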

[7] = molecular target: Beta-adrenergic receptor kinase 1 (Homo sapiens) (UniProt P25098); assay: Inhibition of recombinant human full length GRK2 at 1 uM using casein as substrate incubated for 40 mins in presence of [gamma-33P]-ATP by scintillation counting method relative to control; procedure, shortened: as §3
Sequence of Beta-adrenergic receptor kinase 1 (Homo sapiens) (P25098 whole entry): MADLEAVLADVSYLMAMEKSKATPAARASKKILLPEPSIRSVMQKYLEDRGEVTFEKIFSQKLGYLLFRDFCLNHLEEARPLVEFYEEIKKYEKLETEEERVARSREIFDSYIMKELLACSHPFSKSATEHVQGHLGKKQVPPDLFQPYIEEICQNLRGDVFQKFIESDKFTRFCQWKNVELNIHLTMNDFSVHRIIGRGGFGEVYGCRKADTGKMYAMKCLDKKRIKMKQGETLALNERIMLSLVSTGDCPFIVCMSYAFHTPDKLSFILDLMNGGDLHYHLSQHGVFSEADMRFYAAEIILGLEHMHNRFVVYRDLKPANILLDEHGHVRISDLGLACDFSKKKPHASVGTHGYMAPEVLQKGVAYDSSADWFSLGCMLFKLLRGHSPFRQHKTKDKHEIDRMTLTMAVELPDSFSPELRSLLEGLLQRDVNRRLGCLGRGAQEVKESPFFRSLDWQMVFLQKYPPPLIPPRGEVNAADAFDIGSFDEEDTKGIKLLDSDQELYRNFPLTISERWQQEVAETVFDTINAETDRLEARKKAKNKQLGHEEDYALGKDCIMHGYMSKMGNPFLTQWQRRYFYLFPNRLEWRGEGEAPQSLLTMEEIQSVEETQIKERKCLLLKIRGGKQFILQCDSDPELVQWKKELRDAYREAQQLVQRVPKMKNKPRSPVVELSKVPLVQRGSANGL

[8] = molecular target: Mitogen-activated protein kinase kinase kinase 3 (Homo sapiens) (UniProt Q99759); assay: Inhibition of recombinant human full length MEKK3 at 1 uM using myelin basic protein as substrate incubated for 40 mins in presence of [gamma-33P]-ATP by scintillation counting method relative to control
Sequence of Mitogen-activated protein kinase kinase kinase 3 (Homo sapiens) (Q99759 whole entry): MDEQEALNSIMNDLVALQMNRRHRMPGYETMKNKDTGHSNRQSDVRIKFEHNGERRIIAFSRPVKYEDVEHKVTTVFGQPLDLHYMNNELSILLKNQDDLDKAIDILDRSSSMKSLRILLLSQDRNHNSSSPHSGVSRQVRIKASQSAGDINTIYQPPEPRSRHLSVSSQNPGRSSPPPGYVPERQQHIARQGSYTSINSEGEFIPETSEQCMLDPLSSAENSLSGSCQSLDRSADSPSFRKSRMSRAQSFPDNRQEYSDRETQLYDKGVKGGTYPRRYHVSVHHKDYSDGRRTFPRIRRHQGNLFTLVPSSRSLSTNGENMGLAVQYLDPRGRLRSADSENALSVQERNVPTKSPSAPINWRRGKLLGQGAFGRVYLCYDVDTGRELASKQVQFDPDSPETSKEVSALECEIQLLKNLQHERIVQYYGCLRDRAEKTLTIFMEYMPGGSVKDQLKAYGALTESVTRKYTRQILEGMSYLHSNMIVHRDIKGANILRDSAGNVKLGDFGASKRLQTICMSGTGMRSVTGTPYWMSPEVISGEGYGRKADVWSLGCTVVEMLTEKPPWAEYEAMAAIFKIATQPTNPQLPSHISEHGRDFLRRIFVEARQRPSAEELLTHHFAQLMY

[9] = molecular target: Maternal embryonic leucine zipper kinase (Homo sapiens) (UniProt Q14680); assay: Inhibition of recombinant human MELK (1 to 340 end residues) at 1 uM using KKLNRTLSFAEPG as substrate incubated for 40 mins in presence of [gamma-33P]-ATP by scintillation counting method relative to control
Sequence of Maternal embryonic leucine zipper kinase (Homo sapiens) (Q14680 whole entry, looked up, the tested form may be a part): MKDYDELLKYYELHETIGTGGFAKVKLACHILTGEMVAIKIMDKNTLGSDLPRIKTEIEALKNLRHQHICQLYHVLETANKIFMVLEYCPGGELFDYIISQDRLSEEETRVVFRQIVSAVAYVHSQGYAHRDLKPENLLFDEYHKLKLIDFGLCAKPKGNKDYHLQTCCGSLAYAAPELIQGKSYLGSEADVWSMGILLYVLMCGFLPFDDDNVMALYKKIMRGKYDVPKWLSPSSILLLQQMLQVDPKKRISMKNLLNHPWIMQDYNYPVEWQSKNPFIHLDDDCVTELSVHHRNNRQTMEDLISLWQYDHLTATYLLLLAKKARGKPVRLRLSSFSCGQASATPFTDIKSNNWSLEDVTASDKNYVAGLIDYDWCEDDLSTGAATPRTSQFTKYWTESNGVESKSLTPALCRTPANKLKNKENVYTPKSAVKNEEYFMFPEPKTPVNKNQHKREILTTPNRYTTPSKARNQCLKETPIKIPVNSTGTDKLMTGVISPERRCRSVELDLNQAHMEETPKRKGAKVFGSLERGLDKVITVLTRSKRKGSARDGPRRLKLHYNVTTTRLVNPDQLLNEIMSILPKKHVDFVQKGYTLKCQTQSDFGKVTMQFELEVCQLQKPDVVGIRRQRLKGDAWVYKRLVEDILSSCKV

[10] = molecular target: Serine/threonine-protein kinase MRCK beta (Homo sapiens) (UniProt Q9Y5S2); assay: Inhibition of recombinant human MRCKbeta (1 to 473 residues) at 1 uM using KKRNRTLTV as substrate incubated for 40 mins in presence of [gamma-33P]-ATP by scintillation counting method relative to control
[11] = molecular target: Myosin light chain kinase 2, skeletal/cardiac muscle (Homo sapiens) (UniProt Q9H1R3); assay: Inhibition of recombinant human full length MYLK2 at 1 uM using KKLNRTLSFAEPG as substrate incubated for 40 mins in presence of [gamma-33P]-ATP by scintillation counting method relative to control
[12] = molecular target: MAP kinase-interacting serine/threonine-protein kinase 2 (Homo sapiens) (UniProt Q9HBH9); assay: Inhibition of recombinant human full length MNK2 at 1 uM using myelin basic protein as substrate incubated for 40 mins in presence of [gamma-33P]-ATP by scintillation counting method relative to control
[13] = molecular target: Protein kinase C beta type (Homo sapiens) (UniProt P05771); assay: Inhibition of recombinant human PKCbeta1 (2 to end residues) at 1 uM using histone H1 as substrate incubated for 40 mins in presence of [gamma-33P]-ATP by scintillation counting method relative to control
Sequence of Protein kinase C beta type (Homo sapiens) (P05771 2-671 limits assumed): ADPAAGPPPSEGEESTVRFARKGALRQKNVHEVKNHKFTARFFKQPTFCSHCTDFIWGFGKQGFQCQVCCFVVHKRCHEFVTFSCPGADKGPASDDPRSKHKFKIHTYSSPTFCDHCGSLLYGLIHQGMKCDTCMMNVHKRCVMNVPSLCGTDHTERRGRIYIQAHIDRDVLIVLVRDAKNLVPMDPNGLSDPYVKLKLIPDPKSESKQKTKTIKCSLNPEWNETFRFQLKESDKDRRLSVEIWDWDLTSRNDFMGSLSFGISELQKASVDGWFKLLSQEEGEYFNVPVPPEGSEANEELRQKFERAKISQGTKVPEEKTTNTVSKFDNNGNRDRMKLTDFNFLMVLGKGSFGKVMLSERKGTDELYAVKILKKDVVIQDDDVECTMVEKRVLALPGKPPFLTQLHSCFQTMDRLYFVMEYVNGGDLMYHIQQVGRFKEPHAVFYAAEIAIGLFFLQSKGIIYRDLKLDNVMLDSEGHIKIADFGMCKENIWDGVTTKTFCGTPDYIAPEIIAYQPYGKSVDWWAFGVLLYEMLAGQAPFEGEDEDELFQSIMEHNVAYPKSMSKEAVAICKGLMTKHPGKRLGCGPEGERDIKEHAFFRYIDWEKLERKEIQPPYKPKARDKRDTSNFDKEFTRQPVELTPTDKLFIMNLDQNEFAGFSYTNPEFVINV

[14] = molecular target: Protein kinase C beta type (Homo sapiens) (UniProt P05771); assay: Inhibition of recombinant human PKCbeta2 (2 to end residues) at 1 uM using histone H1 as substrate incubated for 40 mins in presence of [gamma-33P]-ATP by scintillation counting method relative to control
[15] = molecular target: Macrophage-stimulating protein receptor (Homo sapiens) (UniProt Q04912); assay: Inhibition of recombinant human RON (983 to end residues) at 1 uM using GGMEDIYFEFMGGKKK as substrate incubated for 40 mins in presence of [gamma-33P]-ATP by scintillation counting method relative to control
[16] = molecular target: Serine/threonine-protein kinase VRK2 (Homo sapiens) (UniProt Q86Y07); assay: Inhibition of recombinant human VRK2 (1 to 336 residues) at 1 uM using casein as substrate incubated for 40 mins in presence of [gamma-33P]-ATP by scintillation counting method relative to control; procedure, shortened: as §3
Sequence of Serine/threonine-protein kinase VRK2 (Homo sapiens) (Q86Y07 whole entry, the tested form may be a part, canonical isoform): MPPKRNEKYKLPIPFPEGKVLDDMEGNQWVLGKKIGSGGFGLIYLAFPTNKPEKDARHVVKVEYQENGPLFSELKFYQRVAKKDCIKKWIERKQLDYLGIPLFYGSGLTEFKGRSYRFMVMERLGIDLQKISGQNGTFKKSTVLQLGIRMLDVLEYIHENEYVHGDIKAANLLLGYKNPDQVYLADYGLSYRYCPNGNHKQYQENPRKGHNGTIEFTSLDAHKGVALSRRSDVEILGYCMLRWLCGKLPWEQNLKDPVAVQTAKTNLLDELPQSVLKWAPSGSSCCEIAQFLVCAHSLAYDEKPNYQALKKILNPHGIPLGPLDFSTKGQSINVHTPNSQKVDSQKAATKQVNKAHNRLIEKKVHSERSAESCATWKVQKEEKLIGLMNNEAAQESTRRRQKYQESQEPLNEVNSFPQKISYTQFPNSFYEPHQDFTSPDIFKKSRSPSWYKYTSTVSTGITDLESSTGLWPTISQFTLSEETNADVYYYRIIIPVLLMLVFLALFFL

[17] = molecular target: Phosphatidylinositol 4,5-bisphosphate 3-kinase catalytic subunit gamma isoform (Homo sapiens) (UniProt P48736); assay: Inhibition of recombinant human full length PI3K p120gamma at 1 uM using phosphatidylinositol-4, 5-bisphosphate as substrate incubated for 40 mins in presence of [gamma-33P]-ATP by scintillation counting method relative to control
[18] = test system: HUVEC; assay: Antiproliferative activity against HUVEC cells assessed as reduction in cell viability measured upto 72 hrs by CCK8 assay; type: functional, cell-based; settings: Homo sapiens
Procedure, shortened: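 HUVECs, 3×10³ cells/well, kept in 1640 medium with 10% FBS at 37°C and 5% CO₂. Cells were treated at 20 or 40 nM or vehicle, and viability was read by CCK-8 (absorbance 450 nm) at 0, 12, 24, 36, 48, 60 and 72 h. Five replicates per sample.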

[19] = Toxicity in BALB/c mouse assessed as effect on blood parameter by measuring MCH at 40 mg/kg, po administered once two days for 4 times by hematology analyzer; settings: in vivo
[20] = test system: MDA-MB-231; assay: Induction of apoptosis in human MDA-MB-231 cells assessed as decrease in Bcl2 expression at 40 nM incubated for 48 hrs by Western blot analysis; type: functional, cell-based
Procedure, shortened: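 Cells were treated for 48 h, washed three times with PBS, and lysed in RIPA buffer. Immunoblots used anti-Rb, anti-phospho-Rb, anti-Ki67 and anti-Bcl-2 (each 1:1000), with β-actin as loading control.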

[21] = test system: SiHa; assay: Induction of apoptosis in human SiHa cells assessed as decrease in Bcl2 expression at 40 nM incubated for 48 hrs by Western blot analysis; type: functional, cell-based; procedure, shortened: as §1

Sequence of Vascular endothelial growth factor receptor 2 (P35968 whole entry): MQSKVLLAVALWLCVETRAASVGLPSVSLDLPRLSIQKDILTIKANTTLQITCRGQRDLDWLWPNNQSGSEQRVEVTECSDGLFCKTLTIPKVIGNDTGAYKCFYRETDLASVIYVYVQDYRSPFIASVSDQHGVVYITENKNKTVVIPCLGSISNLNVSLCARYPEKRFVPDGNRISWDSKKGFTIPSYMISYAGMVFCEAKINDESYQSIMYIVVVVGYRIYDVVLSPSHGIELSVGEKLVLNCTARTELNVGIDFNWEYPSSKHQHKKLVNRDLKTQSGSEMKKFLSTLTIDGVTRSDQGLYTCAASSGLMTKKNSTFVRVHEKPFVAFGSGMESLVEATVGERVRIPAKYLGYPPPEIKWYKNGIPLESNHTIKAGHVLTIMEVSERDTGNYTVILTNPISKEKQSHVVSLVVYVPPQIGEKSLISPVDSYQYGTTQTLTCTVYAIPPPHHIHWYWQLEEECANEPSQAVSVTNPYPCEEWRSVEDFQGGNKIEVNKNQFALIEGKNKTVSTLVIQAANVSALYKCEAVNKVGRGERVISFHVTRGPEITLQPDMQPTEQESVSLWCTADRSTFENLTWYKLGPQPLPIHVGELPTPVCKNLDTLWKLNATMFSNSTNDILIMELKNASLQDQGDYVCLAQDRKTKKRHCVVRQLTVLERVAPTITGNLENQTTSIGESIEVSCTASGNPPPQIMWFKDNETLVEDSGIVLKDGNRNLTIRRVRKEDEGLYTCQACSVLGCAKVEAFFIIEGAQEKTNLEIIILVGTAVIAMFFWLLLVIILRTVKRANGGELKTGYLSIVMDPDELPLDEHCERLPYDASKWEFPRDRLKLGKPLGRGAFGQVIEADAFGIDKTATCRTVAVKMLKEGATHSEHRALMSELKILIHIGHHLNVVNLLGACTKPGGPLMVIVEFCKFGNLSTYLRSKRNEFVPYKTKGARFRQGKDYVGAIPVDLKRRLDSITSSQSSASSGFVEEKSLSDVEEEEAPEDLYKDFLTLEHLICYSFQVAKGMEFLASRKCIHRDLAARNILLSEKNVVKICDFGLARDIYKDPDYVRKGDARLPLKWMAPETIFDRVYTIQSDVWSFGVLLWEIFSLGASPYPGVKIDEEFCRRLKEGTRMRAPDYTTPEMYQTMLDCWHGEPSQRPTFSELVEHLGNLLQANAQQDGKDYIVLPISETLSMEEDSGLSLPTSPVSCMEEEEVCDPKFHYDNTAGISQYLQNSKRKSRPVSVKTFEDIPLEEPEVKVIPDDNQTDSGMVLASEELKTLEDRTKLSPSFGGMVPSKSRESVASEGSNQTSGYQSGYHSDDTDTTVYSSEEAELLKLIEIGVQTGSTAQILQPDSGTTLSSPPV

Cc1ccc(NC(=O)C2(C(=O)Nc3ccc(Nc4ncc(F)c(-c5cc(F)c6nc(C)n(C(C)C)c6c5)n4)cc3)CC2)cc1
inhibition [1]: Active
Activity [2]: Active
VRT(t) [3]: 7 h
inhibition [4]: 46%
inhibition [5]: 64%
inhibition [6]: 0%
inhibition [7]: 0%
inhibition [8]: 78%
inhibition [9]: 53%
inhibition [10]: 7%
inhibition [11]: 30%
inhibition [12]: 10%
inhibition [13]: 36%
inhibition [14]: 47%
inhibition [15]: 54%
inhibition [16]: 0%
inhibition [17]: 14%
inhibition [18]: Dose-dependent effect
Activity [19]: Non-Toxic

COc1cc2nccc(Oc3ccc(NC(=O)C4(C(=O)Nc5ccc(F)cc5)CC4)cc3)c2cc1OC [CABOZANTINIB]
Activity [20]: Active
Activity [21]: Active

Source: ChEMBL document CHEMBL4406821, “Novel dual inhibitors targeting CDK4 and VEGFR2 synergistically suppressed cancer progression and angiogenesis” (Eur J Med Chem, 2019)
